{"source": "ChEMBL document CHEMBL1132156", "about": "“Synthesis and structure-activity relationships of potential anticancer agents: alkylcarbamates of 3-(9-acridinylamino)-5-hydroxymethylaniline” (J Med Chem, 1999)", "key": {"Mus musculus [1]": {"tested_on": "Mus musculus", "assay": "[…] anticancer activity against B6D2F-1 mice bearing Lewis Lung Carcinoma measured by the Average tumor vol after day 10 at an intraperitoneal dose of 6(mg/kg).", "type": "functional", "procedure,_shortened": "(§1)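 Male B6D2F1 mice (8 weeks old, 20–25 g) received 4×10^6 Lewis lung carcinoma cells sc on day -2. Dosing was ip, QDx5, starting on day 1. Groups were 4 control mice and 3 mice per dose. Tumor size and average body-weight change were evaluated on days 7, 10 and 14. Tumor volume is expressed as the treated/control ratio.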"}, "Mus musculus [2]": {"tested_on": "Mus musculus", "assay": "[…] anticancer activity against B6D2F-1 mice bearing Lewis Lung Carcinoma measured by the Average tumor vol after day 14 at an intraperitoneal dose of 6(mg/kg).", "type": "functional", "procedure,_shortened": "as §1"}, "Mus musculus [3]": {"tested_on": "Mus musculus", "assay": "[…] anticancer activity against B6D2F-1 mice bearing P388 leukemia measured by the average survival time(day+/-SD) at an intravenous dose of 10(mg/kg)..", "type": "functional", "procedure,_shortened": "(§2)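 Male B6D2F1 mice, 8 weeks old, 20–25 g. P388/0 ascites cells (0.2 mL, ascites:saline 1.10) were implanted iv on day 0, and the tumor grew in the liver. Drug was given iv by tail vein on days 1, 3, 5, 7 and 9 (Q2Dx5), with 4–5 mice per group. Survival time was scored as 8 a.m. (0.0), 1 p.m. (0.25) or 5 p.m. (0.5) deaths. %ILS was averaged against untreated controls, and toxic deaths were counted.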"}, "Mus musculus [4]": {"tested_on": "Mus musculus", "assay": "[…] anticancer activity against B6D2F-1 mice bearing P388 leukemia measured by the Average tumor vol after day 10 at an intravenous dose of 7(mg/kg).", "type": "functional"}, "Mus musculus [5]": {"tested_on": "Mus musculus", "assay": "[…] anticancer activity against B6D2F-1 mice bearing P388 leukemia measured by the Average tumor vol after day 11 at an intravenous dose of 7(mg/kg).", "type": "functional"}, "Mus musculus [6]": {"tested_on": "Mus musculus", "assay": "[…] anticancer activity against B6D2F-1 mice bearing P388 leukemia measured by the Average tumor vol after day 14 at an intravenous dose of 3(mg/kg).", "type": "functional"}, "Mus musculus [7]": {"tested_on": "Mus musculus", "assay": "[…] anticancer activity against B6D2F-1 mice bearing Lewis Lung Carcinoma measured by the Average tumor vol after day 7 at an intraperitoneal dose of 3(mg/kg).", "type": "functional", "procedure,_shortened": "as §1"}, "Mus musculus [8]": {"tested_on": "Mus musculus", "assay": "[…] anticancer activity against B6D2F-1 mice bearing Sarcoma 180 measured by the average weight change(g) after day 7 at an intraperitoneal dose of 3(mg/kg).", "type": "functional", "procedure,_shortened": "(§3)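 Male B6D2F1 mice (8 weeks old, 20–25 g) were inoculated sc with 3×10^6 Sarcoma 180 cells on day 0. Dosing was ip, QDx5, starting on day 1. Groups were 4 control mice and 2 mice per dose. Average body weight change (g) and treated/control tumor volume were evaluated on days 7, 10 and 14.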"}, "Mus musculus [9]": {"tested_on": "Mus musculus", "assay": "[…] anticancer activity against B6D2F-1 mice bearing Sarcoma 180 measured by the average weight change(g) after day 7 at an intraperitoneal dose of 7(mg/kg).", "type": "functional", "procedure,_shortened": "as §3"}, "Mus musculus [10]": {"tested_on": "Mus musculus", "assay": "[…] anticancer activity against B6D2F-1 mice bearing P388 leukemia measured by the average weight change(g) after day 11 at an intravenous dose of 10(mg/kg).", "type": "functional", "procedure,_shortened": "(§4)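 Male B6D2F1 mice (8 weeks old, 20–25 g) were implanted iv on day 0 with P388/0 ascites cells (0.2 mL; ascites:saline 1.10), which grew in the liver. Drug was given iv via the tail vein, Q2Dx5, on days 1, 3, 5, 7 and 9. Groups had 4–5 mice. Day 1 value is mean body weight; later days are weight change.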"}, "Mus musculus [11]": {"tested_on": "Mus musculus", "assay": "[…] anticancer activity against B6D2F-1 mice bearing P388 leukemia measured by the average weight change(g) after day 7 at an intravenous dose of 15(mg/kg).", "type": "functional", "procedure,_shortened": "as §4"}, "Mus musculus [12]": {"tested_on": "Mus musculus", "assay": "[…] anticancer activity against B6D2F-1 mice bearing P388 leukemia measured by the average weight change(g) after day 11 at an intravenous dose of 15(mg/kg).", "type": "functional", "procedure,_shortened": "as §4"}, "Mus musculus [13]": {"tested_on": "Mus musculus", "assay": "[…] anticancer activity against B6D2F-1 mice bearing P388 leukemia measured by the average weight change(g) after day 9 at an intravenous dose of 15(mg/kg).", "type": "functional", "procedure,_shortened": "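Male B6D2F1 mice (8 weeks old, 20–25 g) were implanted iv on day 0 with P388/0 ascites cells (0.2 mL; ascites:saline = 1.10). Tumor grew in the liver. Drug was given iv via the tail vein, Q2Dx5, on days 1, 3, 5, 7 and 9. Body weight was recorded on days 1, 7, 9 and 11 and reported as the average change (g).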"}, "Mus musculus [14]": {"tested_on": "Mus musculus", "assay": "[…] anticancer activity against B6D2F-1 mice bearing Lewis Lung Carcinoma measured by the average weight change(g) after day 10 at an intraperitoneal dose of 6(mg/kg).", "type": "functional", "procedure,_shortened": "as §1"}, "Mus musculus [15]": {"tested_on": "Mus musculus", "assay": "[…] anticancer activity against B6D2F-1 mice bearing Lewis Lung Carcinoma measured by the average weight change(g) after day 14 at an intraperitoneal dose of 3(mg/kg).", "type": "functional", "procedure,_shortened": "as §1"}, "Mus musculus [16]": {"tested_on": "Mus musculus", "assay": "[…] anticancer activity against B6D2F-1 mice bearing Lewis Lung Carcinoma measured by the average weight change(g) after day 14 at an intraperitoneal dose of 6(mg/kg).", "type": "functional", "procedure,_shortened": "as §1"}, "Mus musculus [17]": {"tested_on": "Mus musculus", "assay": "[…] anticancer activity against B6D2F-1 mice bearing Lewis Lung Carcinoma measured by the average weight change(g) after day 7 at an intraperitoneal dose of 3(mg/kg).", "type": "functional", "procedure,_shortened": "as §1"}, "Mus musculus [18]": {"tested_on": "Mus musculus", "assay": "[…] anticancer activity against B6D2F-1 mice bearing Sarcoma 180 measured by the average weight change(g) after day 10 at an intraperitoneal dose of 7(mg/kg).", "type": "functional", "procedure,_shortened": "as §3"}, "Mus musculus [19]": {"tested_on": "Mus musculus", "assay": "[…] anticancer activity against 5 B6D2F-1 mice bearing P388 leukemia measured by the toxicity death at an intravenous dose of 10(mg/kg)..", "type": "organism-based", "conditions": "in vivo", "procedure,_shortened": "as §2"}, "Mus musculus [20]": {"tested_on": "Mus musculus", "assay": "[…] anticancer activity against B6D2F-1 mice bearing P388 leukemia measured by the average weight change(g) after day 7 at an intravenous dose of 10(mg/kg).", "type": "functional", "procedure,_shortened": "as §4"}, "Mus musculus [21]": {"tested_on": "Mus musculus", "assay": "[…] anticancer activity against B6D2F-1 mice bearing Sarcoma 180 measured by the Average tumor vol after day 7 at an intravenous dose of 3(mg/kg)."}, "Mus musculus [22]": {"tested_on": "Mus musculus", "assay": "[…] anticancer activity against B6D2F-1 mice bearing Sarcoma 180 measured by the Average tumor vol after day 7 at an intravenous dose of 7(mg/kg)."}, "Mus musculus [23]": {"tested_on": "Mus musculus", "assay": "[…] anticancer activity against B6D2F-1 mice bearing Sarcoma 180 measured by the Average tumor vol after day 14 at an intravenous dose of 5(mg/kg)."}, "Mus musculus [24]": {"tested_on": "Mus musculus", "assay": "[…] anticancer activity against B6D2F-1 mice bearing P388 leukemia measured by the average body weight(g) after day 1 at an intravenous dose of 15(mg/kg)."}, "Mus musculus [25]": {"tested_on": "Mus musculus", "assay": "[…] anticancer activity against B6D2F-1 mice bearing P388 leukemia measured by the average body weight(g) after day 1 at an intravenous dose of 10(mg/kg)."}, "Mus musculus [26]": {"tested_on": "Mus musculus", "assay": "[…] anticancer activity against B6D2F-1 mice bearing Sarcoma 180 measured by the average weight change(g) after day 14 at an intraperitoneal dose of 5(mg/kg)."}, "Mus musculus [27]": {"tested_on": "Mus musculus", "assay": "[…] anticancer activity against B6D2F-1 mice bearing Sarcoma 180 measured by the average weight change(g) after day 14 at an intraperitoneal dose of 3(mg/kg)."}}, "data": [{"smiles": "CCOC(=O)Nc1cc(CO)cc(Nc2c3ccccc3nc3ccccc23)c1", "values": [{"measurement": "Average tumor volume", "setting": "Mus musculus [1]", "result": 0.37}, {"measurement": "Average tumor volume", "setting": "Mus musculus [2]", "result": 0.52}, {"measurement": "Average survival", "setting": "Mus musculus [3]", "result": 18.4, "unit": "days"}, {"measurement": "Average tumor volume", "setting": "Mus musculus [4]", "result": "<0.01"}, {"measurement": "Average tumor volume", "setting": "Mus musculus [5]", "result": "<0.01"}, {"measurement": "Average tumor volume", "setting": "Mus musculus [6]", "result": 0.74}, {"measurement": "Average tumor volume", "setting": "Mus musculus [7]", "result": 0.8}, {"measurement": "Average weight change", "setting": "Mus musculus [8]", "result": -2, "unit": "g"}, {"measurement": "Average weight change", "setting": "Mus musculus [9]", "result": -3.4, "unit": "g"}, {"measurement": "Average weight change", "setting": "Mus musculus [10]", "result": -0.1, "unit": "g"}, {"measurement": "Average weight change", "setting": "Mus musculus [11]", "result": -1.6, "unit": "g"}, {"measurement": "Average weight change", "setting": "Mus musculus [12]", "result": -3.7, "unit": "g"}, {"measurement": "Average weight change", "setting": "Mus musculus [13]", "result": -2, "unit": "g"}, {"measurement": "Average weight change", "setting": "Mus musculus [14]", "result": -2.6, "unit": "g"}, {"measurement": "Average weight change", "setting": "Mus musculus [15]", "result": -0.8, "unit": "g"}, {"measurement": "Average weight change", "setting": "Mus musculus [16]", "result": -0.5, "unit": "g"}, {"measurement": "Average weight change", "setting": "Mus musculus [17]", "result": -2.3, "unit": "g"}, {"measurement": "Average weight change", "setting": "Mus musculus [18]", "result": -0.1, "unit": "g"}, {"measurement": "Toxicity related death", "setting": "Mus musculus [19]", "result": 0}, {"measurement": "Average weight change", "setting": "Mus musculus [20]", "result": -0.2, "unit": "g"}, {"measurement": "Average tumor volume", "setting": "Mus musculus [21]", "result": 1.24}, {"measurement": "Average tumor volume", "setting": "Mus musculus [22]", "result": 0.22}, {"measurement": "Average tumor volume", "setting": "Mus musculus [23]", "result": 0.8}, {"measurement": "Body weight", "setting": "Mus musculus [24]", "result": 23, "unit": "g"}, {"measurement": "Body weight", "setting": "Mus musculus [25]", "result": 22.9, "unit": "g"}, {"measurement": "Average weight change", "setting": "Mus musculus [26]", "result": 1.2, "unit": "g"}, {"measurement": "Average weight change", "setting": "Mus musculus [27]", "result": -0.8, "unit": "g"}]}]}
